Shown are actives, neighbours in structure and some others; about 3.8% of the full set was active somewhere.
KCNQ1 pot: potentiators or activators of KCNQ1 channel, primary screen, cell-based, thallium flux, high-throughput; CHO-K1 KCNQ1, thallium flux FluxOR fluorescence; stronger effect = higher value; B-score at 10 µM; actives 0.35% (n = 310,000);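 active means fluorescence ratio B-score, a plate-corrected score, at least three library SD, with initial intensity B-score within 5 SD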
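assay system = KCNQ1-transfected CHO-K1 cells | medium = assay buffer with matched DMSO | probe or stimulus = depolarizing K+/Tl+ stimulus, K2SO4 and Tl2SO4 each 12.5 mM in 5x stock | dosing = single dose | incubation = dye 90 min, compound 20 min, room temperature | detection = kinetic FluxOR fluorescence, 10 s baseline plus 110 s post-stimulus | evaluation = ratio B score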
KCNQ1 block: inhibitors of human KCNQ1 channel, primary screen, cell-based, thallium flux, high-throughput | B-score at 10 µM | AID 2642, 2010 | CHO-K1 KCNQ1, FluxOR thallium flux fluorescence; stronger effect = higher value | actives 1.3% (n = 310,000) | Potassium voltage-gated channel subfamily KQT member 1 (Homo sapiens), P51787;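 active means compounds whose thallium flux B-score, printed positive for inhibition, exceeds three library SD while starting fluorescence stays within three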;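 further: channel opened by potassium depolarization with thallium stimulus after 20 min compound exposure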
hERG protect: hERG rescue from dofetilide block, primary screen, cell-based, CHO-hERG, FluxOR thallium flux, dofetilide IC70. dofetilide IC70 present. actives 0.51% (n = 310,000). Voltage-gated inwardly rectifying potassium channel KCNH2 (Homo sapiens), Q12809. activation (rescue from dofetilide block), less the hit threshold, % at 10 µM;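 active means activation above the mean of controls blocked by dofetilide plus 5 SD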;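 further: thallium influx through hERG after potassium depolarization seen as dye fluorescence rise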
Kir21 block: inhibitors of mouse Kir2.1 inward-rectifier potassium channel. actives 0.85% (n = 310,000). AID 1672, 2009. HEK293-Kir2.1, FluxOR thallium flux fluorescence; stronger effect = lower value. Inward rectifier potassium channel 2 (Mus musculus), P35561. B-score at 10 µM;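 active means fluorescence ratio B-score at or below minus 3 SD of library scores, with starting-brightness B-score within 2 SD, cut at about -4.2 in these data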;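 further: channel flux triggered by added potassium and thallium sulfate stimulus; B-score of peak minus minimum fluorescence over baseline after thallium stimulus; more negative B-score means stronger Kir2.1 block with less thallium influx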
Target sequence (P35561 whole entry, looked up): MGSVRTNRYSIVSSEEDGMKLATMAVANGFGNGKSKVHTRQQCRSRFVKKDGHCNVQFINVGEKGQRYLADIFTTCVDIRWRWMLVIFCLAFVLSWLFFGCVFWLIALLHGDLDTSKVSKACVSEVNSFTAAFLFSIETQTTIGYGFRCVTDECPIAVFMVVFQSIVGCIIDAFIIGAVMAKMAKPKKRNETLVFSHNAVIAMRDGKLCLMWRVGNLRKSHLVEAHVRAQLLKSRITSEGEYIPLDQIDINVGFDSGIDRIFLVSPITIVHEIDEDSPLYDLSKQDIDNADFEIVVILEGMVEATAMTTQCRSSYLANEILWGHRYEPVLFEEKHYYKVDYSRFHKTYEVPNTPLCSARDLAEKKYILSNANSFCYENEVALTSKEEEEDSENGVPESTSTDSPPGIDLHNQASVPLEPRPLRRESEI
KCNK3 inh: human KCNK3 channel inhibitors, primary screen, CHO cells, FluxOR thallium flux, B-score. Potassium channel subfamily K member 3 (Homo sapiens), O14649. FluxOR fluorescence; stronger effect = lower value. B-score at 10 µM. actives 0.84% (n = 340,000). AID 602410, 2012;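 active means B-score under library mean minus 4 SD, starting fluorescence ratio at most library mean plus 5 SD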;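 further: more negative B-score means stronger inhibition of thallium flux through KCNK3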
KCNK9 block: KCNK9 potassium channel inhibitors, primary screen, HEK293 cells, thallium flux | Potassium channel subfamily K member 9 (Homo sapiens), Q9NPC2 | B-score at 10 µM | actives 1.2% (n = 310,000) | FluxOR thallium flux fluorescence; stronger effect = lower value | AID 488922, 2010;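 active means ratio B-score over 3 SD below the library mean, with starting fluorescence within 5 SD of its mean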;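 further: negative B-score means less thallium flux so channel inhibition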
Target sequence (Q9NPC2 whole entry, looked up): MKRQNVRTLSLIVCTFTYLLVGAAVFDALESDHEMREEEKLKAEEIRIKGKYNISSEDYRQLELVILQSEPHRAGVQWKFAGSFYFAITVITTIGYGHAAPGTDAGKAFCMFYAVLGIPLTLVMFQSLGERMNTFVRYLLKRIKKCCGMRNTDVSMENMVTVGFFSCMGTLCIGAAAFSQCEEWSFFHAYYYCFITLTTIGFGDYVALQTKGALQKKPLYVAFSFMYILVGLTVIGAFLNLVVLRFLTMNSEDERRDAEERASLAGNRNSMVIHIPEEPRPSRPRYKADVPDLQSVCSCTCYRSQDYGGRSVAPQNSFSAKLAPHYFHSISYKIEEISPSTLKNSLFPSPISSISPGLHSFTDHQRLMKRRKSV
KCNQ1 block val: KCNQ1 potassium channel inhibitors, confirmation, cell-based, Tl flux, duplicate; inhibition, % at 10 µM; actives 93% (n = 1,600); KCNQ1 cell line, FluxOR thallium flux fluorescence; AID 588353, 2011; shares compounds with KCNQ1 block;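 active means primary screen active, with duplicate mean exceeding buffer control mean plus 3 SD of buffer wells, cut at about 28% in these data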;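 further: 0% = buffer control ratio and 100% = XE991 inhibitor control ratio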
CHO KCNQ1 ctr: thallium flux effects in parental CHO cells, counter-screen for KCNQ1 inhibitor project, cell-based, Tl flux. AID 588366, 2011. actives 21% (n = 1,600). shares compounds with KCNQ1 block. parental CHO-K1, FluxOR thallium flux fluorescence ratio; stronger effect = lower value; zero means no signal rise above baseline. fluorescence ratio (Tl flux) at 10 µM;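 active means mean of duplicate thallium-flux fluorescence ratios in parental host cells more than 5 SD below the buffer control mean, cut at about 0.38 in these data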;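 further: ratio is peak minus minimum fluorescence divided by baseline fluorescence; actives read low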
KCNQ1 ephys val: KCNQ1 channel inhibitors, confirmation, orthogonal assay, cell-based, automated electrophysiology | shares compounds with KCNQ1 block | KCNQ1-CHO cells, automated patch clamp current | calls only at 10 µM | actives 20% (n = 490) | AID 624120, 2012;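 active means KCNQ1 current drop exceeding 3 SD of negative control wells, seen in both duplicate runs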;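 further: steady state current during a 2 s step from -80 to +40 mV; negative values mean current inhibition and positive values mean potentiation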
KCNQ2 spec: KCNQ2 channel inhibition, selectivity assay for KCNQ1 inhibitor project, cell-based. actives 71% (n = 1,600). AID 651746, 2012. shares compounds with KCNQ1 block. inhibition, % at 10 µM. KCNQ2 cells, FluxOR thallium flux fluorescence;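 active means mean percent inhibition of the KCNQ2 thallium signal more than 5 SD above the buffer-only control wells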;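 further: KCNQ2 expressed in CHO cells; 0% = buffer control wells and 100% = XE-991 inhibitor control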
KCNQ1-KCNE1 inh: KCNQ1/KCNE1 channel inhibition, selectivity assay for KCNQ1 inhibitor project, CHO-K1 cells, thallium flux, FluxOR; actives 77% (n = 1,600); inhibition, % at 10 µM; FluxOR thallium flux fluorescence; shares compounds with KCNQ1 block;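 active means mean percent inhibition of duplicate wells above the buffer-only control mean plus 3 SD of those controls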;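 further: 0% = buffer only wells and 100% = XE-991 inhibitor control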
* = called active by the depositor; i = inactive; . = not tested or not shown; + = active, no number.

SMILES | KCNQ1 pot | KCNQ1 block | hERG protect | Kir21 block | KCNK3 inh | KCNK9 block | KCNQ1 block val | CHO KCNQ1 ctr | KCNQ2 spec | KCNQ1-KCNE1 inh | others
Fc1ccccc1CN1CCCN(C(=S)Nc2cccc(Cl)c2)C1 | i | 7* | -7.9 | -0.01 | i | i | 47.0* | 0.479 | 72.7%* | i
CCOc1cc(/C=N/O)ccc1OCc1ccc(F)cc1 | i | i | -4.1 | -0.79 | i | i | . | . | . | .
C=CCNc1nc2ccccc2nc1NS(=O)(=O)c1ccc(F)cc1 | i | i | -9.2 | 0 | i | i | . | . | . | .
COc1ccc(S(=O)(=O)N2CCN=C2SCc2cccnc2)cc1 | i | i | -6.7 | -0.9 | i | i | . | . | . | .
COc1ccc(C(=O)NCc2ccc3c(c2)CCO3)cc1 | i | i | -2.2 | 0.12 | i | i | . | . | . | .
CC(=O)c1cccc(NC(=O)N2CCCC2C(=O)NCc2ccc3c(c2)OCO3)c1 (stereo not drawn) | i | 7* | -7.3 | -1.27 | i | i | 0.0 | 0.482 | i | i
O=C(NC(=S)N1CCN(c2ccc(Cl)cc2[N+](=O)[O-])CC1)c1ccco1 | i | i | -3.4 | -0.05 | i | i | . | . | . | .
Fc1ccc(CSc2nnc(-c3cnccn3)n2Cc2ccco2)cc1 | i | i | -4.7 | -0.54 | i | i | . | . | . | .
O=C(CSc1nnc(SCc2cccc3ccccc23)s1)N/N=C/c1c[nH]c2ccccc12 | i | i | -0.9 | 0.08 | i | i | . | . | . | .
Cc1ccc(CN(C)CC(=O)Nc2ccc3c(c2)CCC3)cc1 | i | 6* | -10.0 | -1.89 | i | i | 83.0* | 0.394 | 86.3%* | 89.5%*
CC(=O)c1cccc(NC(=S)NCCc2ccc(Cl)cc2)c1 | i | 8* | -3.5 | -1.87 | i | i | 43.0* | 0.562 | i | i
CC(C)(C)OC(=O)NCCCCCc1nnc(SCc2cccc(F)c2)o1 | i | i | -9.9 | -1.28 | i | i | . | . | . | .
CN(C)S(=O)(=O)c1cccc(NC(=O)CN2C(=O)NC(Cc3c[nH]c4ccccc34)C2=O)c1 (stereo not drawn) | i | i | -11.4 | -0.25 | i | i | . | . | . | .
Cc1cccc(C)c1OCc1cc(C(=O)N2CCC(c3ccccc3)CC2)no1 | i | 9* | -10.4 | -1.47 | i | i | 119.0* | 0.398 | 110.3%* | 168.0%* | KCNQ1 ephys val=i
COC(=O)c1cc(NC(=O)Nc2cccc(Cl)c2)ccc1Cl | i | 6* | -12.0 | 1.3 | i | i | 62.0* | 0.515 | i | i
NNC(=O)c1ccc(Cn2cc(Cl)cn2)cc1 | i | i | -3.1 | 0.37 | i | i | . | . | . | .
COc1ccc(-n2c(-c3ccc(Cl)cc3)c[n+]3c2CCCCC3)cc1 | i | i | -20.1 | 1.35 | i | i | . | . | . | .
Cc1ccc(NC(=O)CSc2nc3ccccc3c(=O)n2CCCN2CCCCC2)cc1Cl | i | 7* | -21.8 | -3.04 | i | i | 85.0* | 0.361* | 85.3%* | 84.0%*
COc1cccc(CNC(=O)CCNC(=O)Cn2ccc3ccccc3c2=O)c1 | i | 7* | -17.1 | 0.16 | i | i | 0.0 | 0.555 | i | i
O=C1c2ccsc2SCCN1Cc1c(Cl)cccc1Cl | i | 8* | -11.6 | -2.2 | i | i | 69.0* | 0.422 | 79.0%* | 86.0%*
CN1/C(=C\C=C2/SC(=S)N(CC(=O)O)C2=O)C(C)(C)c2ccccc21 | i | 24* | -43.7 | -14.2 | i | i | + | 0.0445* | i | i
Cc1cccc(NC(=O)COc2ccccc2C(=O)NC(C)c2ccccc2)c1 (stereo not drawn) | i | 7* | -7.5 | 0.02 | i | i | 130.5* | 0.396 | i | 190.5%*
O=C(OCc1nnc(-c2ccccc2)o1)c1ccc(Cl)cc1 | i | i | -10.4 | 0 | i | i | . | . | . | .
CCn1c(=O)c(C(=O)NNS(=O)(=O)c2ccc(C)cc2)c(O)c2ccccc21 | i | i | -7.3 | 0.22 | i | i | . | . | . | .
CC(C)OC(=O)CSc1nc2c(c(C3CC=CCC3)c1C#N)CCC2 (stereo not drawn) | i | 10* | -7.7 | -1 | i | i | 95.5* | 0.377* | 132.0%* | 106.0%*
SMILES | KCNQ1 pot | KCNQ1 block | hERG protect | Kir21 block | KCNK3 inh | KCNK9 block | KCNQ1 block val | CHO KCNQ1 ctr | KCNQ2 spec | KCNQ1-KCNE1 inh | others
Cc1cc(N2CCCC2=O)cc(C)c1S(=O)(=O)NCCOc1ccc(C(C)(C)C)cc1 | i | 10* | -18.4 | -0.35 | i | i | 138.0* | 0.435 | 112.0%* | 141.0%* | KCNQ1 ephys val=i
CC(=O)Nc1sc(/C(C#N)=C/c2ccc(Cl)c(Cl)c2)nc1-c1ccc(C)cc1 | i | 16* | -18.6 | -0.62 | i | i | + | 0.23* | i | i
CCOC(=O)CSC1=C(C#N)C(c2ccco2)C(C(=O)Nc2cccc(C(F)(F)F)c2)=C(C)N1 (stereo not drawn) | i | 8* | -13.9 | -0.15 | i | i | 145.0* | 0.393 | 124.7%* | + | KCNQ1 ephys val=i
Cc1ccccc1CN1C(=O)c2ccccc2Sc2ccc(C(=O)NCCN3CCOCC3)cc21 | i | i | -12.7 | -0.07 | i | i | . | . | . | .
CN(c1cccc(NC(=O)CN(c2ccc(Cl)c(Cl)c2)S(=O)(=O)c2ccccc2)c1)S(C)(=O)=O | i | i | -13.7 | -1.2 | i | i | . | . | . | .
Cc1cc(Cl)ccc1NC(=S)NCCc1ccc(Cl)cc1 | i | 14* | -5.5 | -3.76 | i | i | 69.5* | 0.472 | 78.7%* | 103.0%*

Assay outcomes from PubChem.
